Data set [1] deals with HIV TAR RNA. Put plainly: UV thermal denaturation of HIV TAR RNA with ligand. Conditions: 100 mM KCl; for ΔTm (at rdr = 1): pH 6.8, TAR RNA 1 μM/strand; for Tm: ligand/HIV TAR RNA complex, rdr = 1, 10 mM SC, 0.5 mM EDTA, pH 6.8, TAR RNA 1 μM/strand. In kind it is binding, HIV-1.
Data set [2] concerns the target HIV TAR RNA. As to the kind of experiment: Ethidium bromide displacement. In kind it is binding, HIV-1. Particulars: read-out: IC50 (ethidium bromide displacement); 100 mM KCl, 10 mM SC, 0.5 mM EDTA, pH 6.8; HIV TAR RNA 50 nM/strand. A digest of the protocol:
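Ethidium bromide at 1.25 μM is excited at 545 nm, and emission is scanned from 560 to 607 nm before and after adding TAR RNA. Under these conditions, less than 20% of the ethidium bromide is bound. Fluorescence displacement titration with test compound follows in the same buffer.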

The target in data set [3] is HIV TAR RNA. As to the kind of experiment: Ethidium bromide displacement titration with Scatchard analysis. In kind it is binding, HIV-1. Conditions: 100 mM KCl, 10 mM SC, 0.5 mM EDTA, pH 6.8; TAR RNA 200 nM/strand; EtBr 5 μM. A digest of the protocol:
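Fluorescent intercalator displacement: test compound titrated into ethidium bromide (5 μM) plus HIV TAR RNA (200 nM/strand) in 10 mM SC, 0.5 mM EDTA, pH 6.8 with 100 mM KCl. Salt series run at 50, 100 and 150 mM KCl. Excitation 545 nm, emission 560–607 nm. Scatchard plot slope gives the association constant K. For the salt series, log K was plotted against log [KCl] and fitted linearly.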

The test system of data set [4] is MT-2 cells. As to the kind of experiment: Toxicity against MT-2 cells. In kind it is cell-based. Particulars: concentration where no more than 5% cell death.
The test system of data set [5] is HIV. Put plainly: Protection from HIV-induced cytopathic effect. In kind it is cell-based. Particulars: for Maximum protection from HIV cytopathic effects: neutral red dye. The method in brief:
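MT-2 cells, a line highly susceptible to HIV and fully lysed by it, were used in triplicate wells. Finter's neutral red, a vital dye, served as read-out of inhibition of HIV-induced cytopathic effect, with water as control. Maximum percent protection was recorded together with the compound concentration at which it was reached.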

Data set [6] has as its system tetraloop TAR RNA Mutant. As to the kind of experiment: FID titration with Scatchard analysis on mutant TAR. Conditions: mutant tetraloop TAR 200 nM/strand; 100 mM KCl, pH 6.8; EtBr 5 μM. In kind it is binding, HIV-1. The method in brief: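 Tetraloop TAR RNA–ethidium bromide complex in 100 mM KCl, 10 mM SC, 0.5 mM EDTA, pH 6.8, titrated with increasing test compound. The fall in fluorescence at 610 nm was followed. Normalized intensity was plotted against compound concentration, then transformed by Scatchard analysis to derive the binding constant.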

For data set [7], the system named is HIVNL4-3. Put plainly: Reverse transcriptase release into culture supernatant of MT-2 cells. In kind it is cell-based, HIV. The method in brief: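 MT-2 cells (500,000/well) were preincubated 1 h at 37 °C with test compound at a non-toxic concentration (≤5% cell death), then infected with H9-grown HIV NL4-3 (100,000 cpm RT activity per well, MOI <1). Virus control was infected cells plus water. Supernatants from days 2, 4 and 6 were PEG-precipitated and lysed. RT was measured as 3H-dTTP incorporation (poly rA-oligo dT, 1 h, 37 °C), as cpm/ml. Three separate experiments, each in triplicate.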

The subject of data set [8] is TAR. Conditions: aminoglycosides targeted towards TAR binding; cited from earlier work.
The target of data set [9] is T1, Tat49-57 peptide, fluorescein/TAMRA FRET probe (HIV-1, UniProt P04608 49-57, not fully specified).
T1 chain: RKKRRQRRR
Put plainly: fluorescence intensity.

The term Tm denotes the temperature at which the thermal transition is half complete. In general, IC50 refers to the point on the concentration scale where inhibition reaches its midpoint.

Regarding `NC[C@@H]1O[C@H](O[C@H]2[C@@H](O)[C@H](O[C@@H]3[C@@H](O)[C@H](N)C[C@H](N)[C@H]3O[C@H]3O[C@H](CN)[C@@H](O)[C@H](O)[C@H]3N)O[C@@H]2Cn2cc(COCc3cn(C[C@H]4O[C@@H](O[C@@H]5[C@@H](O)[C@H](N)C[C@H](N)[C@H]5O[C@H]5O[C@H](CN)[C@@H](O)[C@H](O)[C@H]5N)[C@H](O)[C@@H]4O[C@H]4O[C@@H](CN)[C@@H](O)[C@H](O)[C@H]4N)nn3)nn2)[C@H](N)[C@@H](O)[C@@H]1O` [DPA51], in data set [1], the “ΔTm (at rdr = 1)” value was 10.2 °C and the Tm was found to be 79.1 °C. Besides, the IC50 in data set [2] is 56 nM. Moreover, the “K (binding constant from Scatchard analysis of FID)” value in data set [3] is 1.17e+08 M⁻¹.
For `NC[C@@H]1O[C@H](O[C@H]2[C@@H](O)[C@H](O[C@@H]3[C@@H](O)[C@H](N)C[C@H](N)[C@H]3O[C@H]3O[C@H](CN)[C@@H](O)[C@H](O)[C@H]3N)O[C@@H]2Cn2cc(CCCCc3cn(C[C@H]4O[C@@H](O[C@@H]5[C@@H](O)[C@H](N)C[C@H](N)[C@H]5O[C@H]5O[C@H](CN)[C@@H](O)[C@H](O)[C@H]5N)[C@H](O)[C@@H]4O[C@H]4O[C@@H](CN)[C@@H](O)[C@H](O)[C@H]4N)nn3)nn2)[C@H](N)[C@@H](O)[C@@H]1O` [DPA54], in data set [1], the “ΔTm (at rdr = 1)” value is 8.2 °C and the Tm came out at 77.1 °C. For the same molecule, the IC50 in [2] was 81 nM. Further, in data set [3], the “K (binding constant from Scatchard analysis of FID)” value was found to be 2.61e+07 M⁻¹. The “5% Toxicity (CT5)” value in data set [4] was found to be 69 µM. For the same molecule, the “concentration at which maximum protection was achieved” value in data set [5] (MT-2 cells, HIV cytopathic effect) came out at 17 µM. The “Maximum protection from HIV cytopathic effects” value in data set [5] (MT-2 cells) is given as 31%.
Regarding `NC[C@@H]1O[C@H](O[C@H]2[C@@H](O)[C@H](O[C@@H]3[C@@H](O)[C@H](N)C[C@H](N)[C@H]3O[C@H]3O[C@H](CN)[C@@H](O)[C@H](O)[C@H]3N)O[C@@H]2Cn2cc(-c3cccc(-c4cn(C[C@H]5O[C@@H](O[C@@H]6[C@@H](O)[C@H](N)C[C@H](N)[C@H]6O[C@H]6O[C@H](CN)[C@@H](O)[C@H](O)[C@H]6N)[C@H](O)[C@@H]5O[C@H]5O[C@@H](CN)[C@@H](O)[C@H](O)[C@H]5N)nn4)c3)nn2)[C@H](N)[C@@H](O)[C@@H]1O` [DPA65], in [1], the “ΔTm (at rdr = 1)” value stood at 9.3 °C. In [1], the melting temperature (Tm) came to 78.2 °C. For the same molecule, the IC50 in [2] was determined as 36 nM. Besides, the “K (binding constant from Scatchard analysis of FID)” value in data set [3] is 1.39e+08 M⁻¹. In addition, in data set [6], the “Ka (Scatchard analysis of FID titration)” value is ~ 10^7 M^−1. The “anti-HIV activity in the 96-well plate screening assay” value in [5] (HIV-induced cytopathic effect) is “inactive to weakly active”. The “protection / suppression of RT release” value in data set [7] (day 2 post inoculation, vs virus control) is recorded as 40-67%; in data set [7] (day 4, vs virus control), 68-73%; in data set [7] (day 6, vs virus control), 24-27%.
Turning to `NC[C@@H]1O[C@H](O[C@H]2[C@@H](O)[C@H](O[C@@H]3[C@@H](O)[C@H](N)C[C@H](N)[C@H]3O[C@H]3O[C@H](CN)[C@@H](O)[C@H](O)[C@H]3N)O[C@@H]2CO)[C@H](N)[C@@H](O)[C@@H]1O` [Neomycin, Neomycin B tri-sulfate, reference compound], in data set [1], the “ΔTm (at rdr = 1)” value was found to be 0.2 °C and the Tm was determined as 69.1 °C. The “ΔTm (at rdr = 1)” value in data set [1] (listed as neomycin) is listed as “no thermal stabilization”. Further, the IC50 in data set [2] was 417 nM. Further, the “Maximum protection from HIV cytopathic effects” value in data set [5] (MT-2 cells) is 9%. The inhibitory effect result in [8] is listed as “less than 1 μM”.

B1: HIV-1 TAR RNA (structured_RNA)
RNA: GGCAGAUCUGAGCCUGGGAGCUCUCUGCC
Turning to B1, in [9], the “apparent K (half saturation)” value stood at 86 ± 9 nM.

The values above are taken from publication PMC3673543 (Biochemistry, 2012).
